From ChEMBL document CHEMBL1649574, “Prevalence and characterization of heterogeneous vancomycin-intermediate Staphylococcus aureus isolates from 14 cities in China” (2009)
In brackets after ≈: the same amount, converted by molar mass.

Key:
Type in all cases: functional
[1] = test system: Staphylococcus aureus; assay: Antimicrobial activity against vancomycin-susceptible Staphylococcus aureus assessed as growth inhibition at MIC; design: scale not given: the % may be the effect or the level left
[2] = test system: Staphylococcus aureus; assay: Antimicrobial activity against heterogeneous vancomycin-intermediate Staphylococcus aureus assessed as susceptible isolates by agar dilution method
How it was run: (§1)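 MICs by agar dilution for all 200 MRSA blood isolates (oxacillin, rifampin, gentamicin, levofloxacin, erythromycin, vancomycin, teicoplanin, tigecycline, ceftobiprole, linezolid). Isolates were grouped by PAP-AUC ratio against S. aureus Mu3: below 0.9 VSSA, 0.9 to 1.3 hVISA, 1.3 or more VISA.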

[3] = test system: Staphylococcus aureus; assay: Antimicrobial activity against SCCmec type II vancomycin-intermediate Staphylococcus aureus isolate b2k4781 by agar dilution method
How it was run: (§2)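 Agar-dilution MICs were measured on a subset of 200 blood MRSA isolates from China. Agents: oxacillin, rifampin, gentamicin, levofloxacin, erythromycin, vancomycin, teicoplanin, tigecycline, ceftobiprole and linezolid. Phenotype came from the PAP-AUC ratio of each isolate to S. aureus Mu3 (VSSA <0.9; hVISA 0.9 to 1.3; VISA ≥1.3), read on BHI agar with 0 to 8.0 mg/liter vancomycin after 48 h at 35°C.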

[4] = test system: Staphylococcus aureus; assay: Antimicrobial activity against heterogeneous vancomycin-intermediate Staphylococcus aureus assessed as growth inhibition at 2 times MIC; design: scale not given: the % may be the effect or the level left
[5] = test system: Staphylococcus aureus; assay: Antimicrobial activity against SCCmec type III vancomycin-intermediate Staphylococcus aureus isolate b3k5923 by agar dilution method; how it was run: as §2
[6] = test system: Staphylococcus aureus; assay: Antimicrobial activity against vancomycin-susceptible Staphylococcus aureus assessed as growth inhibition at 4 times MIC; design: scale not given: the % may be the effect or the level left
[7] = test system: Staphylococcus aureus; assay: Antimicrobial activity against SCCmec type III vancomycin-intermediate Staphylococcus aureus isolate b6k1642 by agar dilution method; how it was run: as §2
[8] = test system: Staphylococcus aureus; assay: Antimicrobial activity against SCCmec type III vancomycin-intermediate Staphylococcus aureus isolate gz07030 by agar dilution method; how it was run: as §2
[9] = test system: Staphylococcus aureus; assay: Antimicrobial activity against SCCmec type III vancomycin-intermediate Staphylococcus aureus isolate 15b52 by agar dilution method; how it was run: as §2
[10] = test system: Staphylococcus aureus; assay: Antimicrobial activity against SCCmec type III vancomycin-intermediate Staphylococcus aureus isolate gz06040 by agar dilution method; how it was run: as §2
[11] = test system: Staphylococcus aureus; assay: Antimicrobial activity against heterogeneous vancomycin-intermediate Staphylococcus aureus assessed as growth inhibition at 0.5 times MIC; design: scale not given: the % may be the effect or the level left
[12] = test system: Staphylococcus aureus; assay: Antimicrobial activity against heterogeneous vancomycin-intermediate Staphylococcus aureus assessed as growth inhibition at 0.125 times MIC; design: scale not given: the % may be the effect or the level left
[13] = test system: Staphylococcus aureus; assay: Antimicrobial activity against heterogeneous vancomycin-intermediate Staphylococcus aureus assessed as growth inhibition at 16 times MIC; design: scale not given: the % may be the effect or the level left
[14] = test system: Staphylococcus aureus; assay: Antimicrobial activity against vancomycin-susceptible Staphylococcus aureus assessed as growth inhibition at 2 times MIC; design: scale not given: the % may be the effect or the level left
[15] = test system: Staphylococcus aureus; assay: Antimicrobial activity against vancomycin-intermediate Staphylococcus aureus by agar dilution method; how it was run: as §2
[16] = test system: Staphylococcus aureus; assay: Antimicrobial activity against SCCmec type III vancomycin-intermediate Staphylococcus aureus isolate 5zjsau3 by agar dilution method; how it was run: as §2
[17] = test system: Staphylococcus aureus; assay: Antimicrobial activity against vancomycin-susceptible Staphylococcus aureus assessed as growth inhibition at 0.5 times MIC; design: scale not given: the % may be the effect or the level left
[18] = test system: Staphylococcus aureus; assay: Antimicrobial activity against SCCmec type III vancomycin-intermediate Staphylococcus aureus isolate xa07029 by agar dilution method; how it was run: as §2
[19] = test system: Staphylococcus aureus; assay: Antimicrobial activity against SCCmec type III vancomycin-intermediate Staphylococcus aureus isolate b4k6307 by agar dilution method; how it was run: as §2
[20] = test system: Staphylococcus aureus; assay: Antimicrobial activity against vancomycin-susceptible Staphylococcus aureus assessed as growth inhibition at 0.125 times MIC; design: scale not given: the % may be the effect or the level left
[21] = test system: Staphylococcus aureus; assay: Antimicrobial activity against SCCmec type III vancomycin-intermediate Staphylococcus aureus isolate b6k7974 by agar dilution method; how it was run: as §2
[22] = test system: Staphylococcus aureus; assay: Antimicrobial activity against SCCmec type II vancomycin-intermediate Staphylococcus aureus isolate 4sy32 by agar dilution method; how it was run: as §2
[23] = test system: Staphylococcus aureus; assay: Antimicrobial activity against SCCmec type III vancomycin-intermediate Staphylococcus aureus isolate b3k2345 by agar dilution method; how it was run: as §2
[24] = test system: Staphylococcus aureus; assay: Antimicrobial activity against SCCmec type III vancomycin-intermediate Staphylococcus aureus isolate gs07022 by agar dilution method; how it was run: as §2
[25] = test system: Staphylococcus aureus; assay: Antimicrobial activity against SCCmec type II vancomycin-intermediate Staphylococcus aureus isolate 6zjsau7 by agar dilution method; how it was run: as §2
[26] = test system: Staphylococcus aureus; assay: Antimicrobial activity against heterogeneous vancomycin-intermediate Staphylococcus aureus assessed as intermediate isolates by agar dilution method; how it was run: as §1
[27] = test system: Staphylococcus aureus; assay: Antimicrobial activity against SCCmec type II vancomycin-intermediate Staphylococcus aureus isolate 07b63 by agar dilution method; how it was run: as §2
[28] = test system: Staphylococcus aureus; assay: Antimicrobial activity against SCCmec type II vancomycin-intermediate Staphylococcus aureus isolate sh06024 by agar dilution method; how it was run: as §2
[29] = test system: Staphylococcus aureus; assay: Antimicrobial activity against heterogeneous vancomycin-intermediate Staphylococcus aureus assessed as growth inhibition at 4 times MIC; design: scale not given: the % may be the effect or the level left
[30] = test system: Staphylococcus aureus; assay: Antimicrobial activity against heterogeneous vancomycin-susceptible Staphylococcus aureus assessed as susceptible isolates by agar dilution method; how it was run: as §1
[31] = test system: Staphylococcus aureus; assay: Antimicrobial activity against heterogeneous vancomycin-intermediate Staphylococcus aureus by agar dilution method; how it was run: as §2
[32] = test system: Staphylococcus aureus; assay: Antimicrobial activity against SCCmec type III vancomycin-intermediate Staphylococcus aureus isolate zj07028 by agar dilution method; how it was run: as §2
[33] = test system: Staphylococcus aureus; assay: Antimicrobial activity against vancomycin-susceptible Staphylococcus aureus assessed as growth inhibition at 0.25 times MIC; design: scale not given: the % may be the effect or the level left
[34] = test system: Staphylococcus aureus; assay: Antimicrobial activity against heterogeneous vancomycin-intermediate Staphylococcus aureus assessed as growth inhibition at 0.25 times MIC; design: scale not given: the % may be the effect or the level left
[35] = test system: Staphylococcus aureus; assay: Antimicrobial activity against vancomycin-susceptible Staphylococcus aureus by agar dilution method; how it was run: as §2
[36] = test system: Staphylococcus aureus; assay: Antimicrobial activity against heterogeneous vancomycin-susceptible Staphylococcus aureus assessed as intermediate isolates by agar dilution method
[37] = test system: Staphylococcus aureus; assay: Antimicrobial activity against heterogeneous vancomycin-intermediate Staphylococcus aureus assessed as growth inhibition at MIC; design: scale not given: the % may be the effect or the level left
[38] = test system: Staphylococcus aureus; assay: Antimicrobial activity against SCCmec type IV vancomycin-intermediate Staphylococcus aureus isolate 06b41 by agar dilution method; how it was run: as §2
[39] = test system: Staphylococcus aureus; assay: Antimicrobial activity against SCCmec type II vancomycin-intermediate Staphylococcus aureus isolate 4sy39 by agar dilution method; how it was run: as §2
[40] = test system: Staphylococcus aureus; assay: Antimicrobial activity against vancomycin-susceptible Staphylococcus aureus assessed as growth inhibition at 16 times MIC; design: scale not given: the % may be the effect or the level left
[41] = test system: Staphylococcus aureus; assay: Antimicrobial activity against SCCmec type III vancomycin-intermediate Staphylococcus aureus isolate bd4768 by agar dilution method; how it was run: as §2
[42] = test system: Staphylococcus aureus; assay: Antimicrobial activity against SCCmec type III vancomycin-intermediate Staphylococcus aureus isolate b5k3529 by agar dilution method; how it was run: as §2
[43] = test system: Staphylococcus aureus; assay: Antimicrobial activity against SCCmec type III vancomycin-intermediate Staphylococcus aureus isolate b2k3421 by agar dilution method; how it was run: as §2
[44] = test system: Staphylococcus aureus; assay: Antimicrobial activity against SCCmec type III vancomycin-intermediate Staphylococcus aureus isolate b5k3578 by agar dilution method; how it was run: as §2

SMILES: CC(=O)NC[C@H]1CN(c2ccc(N3CCOCC3)c(F)c2)C(=O)O1 [LINEZOLID]
- Activity [1]: 82.7%
- Activity [2]: 100%
- MIC [3]: 0.5 µg/mL (≈ 1.48 µM)
- Activity [4]: 100%
- MIC [5]: 0.5 µg/mL (≈ 1.48 µM)
- Activity [6]: 100%
- MIC [7]: 1 µg/mL (≈ 2.96 µM)
- MIC [8]: 1 µg/mL (≈ 2.96 µM)
- MIC [9]: 0.5 µg/mL (≈ 1.48 µM)
- MIC [10]: 1 µg/mL (≈ 2.96 µM)
- Activity [11]: 33.3%
- Activity [12]: 0%
- Activity [13]: 100%
- Activity [14]: 100%
- MIC [15]: 1 µg/mL (≈ 2.96 µM)
- MIC [16]: 1 µg/mL (≈ 2.96 µM)
- Activity [17]: 31.2%
- MIC [18]: 1 µg/mL (≈ 2.96 µM)
- MIC [19]: 0.5 µg/mL (≈ 1.48 µM)
- Activity [20]: 0.58%
- MIC [21]: 1 µg/mL (≈ 2.96 µM)
- MIC [22]: 1 µg/mL (≈ 2.96 µM)
- MIC [23]: 0.5 µg/mL (≈ 1.48 µM)
- MIC [24]: 1 µg/mL (≈ 2.96 µM)
- MIC [25]: 1 µg/mL (≈ 2.96 µM)
- Activity [26]: 0%
- MIC [27]: 1 µg/mL (≈ 2.96 µM)
- MIC [28]: 0.5 µg/mL (≈ 1.48 µM)
- Activity [29]: 100%
- Activity [30]: 100%
- MIC50 [31]: 1 µg/mL (≈ 2.96 µM)
- MIC90 [31]: 2 µg/mL (≈ 5.93 µM)
- MIC [32]: 1 µg/mL (≈ 2.96 µM)
- Activity [33]: 1.16%
- Activity [34]: 0%
- MIC50 [35]: 1 µg/mL (≈ 2.96 µM)
- MIC90 [35]: 2 µg/mL (≈ 5.93 µM)
- Activity [36]: 0%
- Activity [37]: 85.2%
- MIC [38]: 1 µg/mL (≈ 2.96 µM)
- MIC [39]: 1 µg/mL (≈ 2.96 µM)
- Activity [40]: 100%
- MIC [41]: 1 µg/mL (≈ 2.96 µM)
- MIC [42]: 0.5 µg/mL (≈ 1.48 µM)
- MIC [43]: 0.5 µg/mL (≈ 1.48 µM)
- MIC [44]: 0.5 µg/mL (≈ 1.48 µM)
